The values that follow come from paper PMC10620946 (Journal of medicinal chemistry, 2021).

Assay [1] addresses T1, human RNase L (H-RNase L) (Homo sapiens, UniProt Q05823).
T1 sequence (Q05823 1-741): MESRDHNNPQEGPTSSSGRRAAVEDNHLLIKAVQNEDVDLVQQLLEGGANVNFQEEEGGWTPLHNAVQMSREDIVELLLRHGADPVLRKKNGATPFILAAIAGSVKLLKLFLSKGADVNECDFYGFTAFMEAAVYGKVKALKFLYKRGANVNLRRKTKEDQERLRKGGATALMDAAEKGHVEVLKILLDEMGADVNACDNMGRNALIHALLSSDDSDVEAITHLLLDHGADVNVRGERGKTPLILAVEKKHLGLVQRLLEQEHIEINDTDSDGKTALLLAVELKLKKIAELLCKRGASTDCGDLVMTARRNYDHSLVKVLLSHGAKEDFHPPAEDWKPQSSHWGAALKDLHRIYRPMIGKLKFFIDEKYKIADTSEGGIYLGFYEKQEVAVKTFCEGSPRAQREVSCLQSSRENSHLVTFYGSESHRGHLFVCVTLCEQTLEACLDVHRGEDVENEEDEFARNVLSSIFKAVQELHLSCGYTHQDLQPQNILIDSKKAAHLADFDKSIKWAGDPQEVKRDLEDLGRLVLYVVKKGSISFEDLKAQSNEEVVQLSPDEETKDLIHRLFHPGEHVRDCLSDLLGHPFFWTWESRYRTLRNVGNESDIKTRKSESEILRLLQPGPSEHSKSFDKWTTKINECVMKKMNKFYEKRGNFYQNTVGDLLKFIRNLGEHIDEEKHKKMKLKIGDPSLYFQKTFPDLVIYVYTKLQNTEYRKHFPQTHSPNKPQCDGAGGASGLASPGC
Description: FRET based enzyme assay of RNA substrate cleavage, H-RNase L. In kind it is biochemical. The following applies: for IC50 against RNase L, in words: in vitro.

Assay [2] addresses RNase L. The following applies: cited from earlier work.
Assay [3] relates to P-RNase L21-732. Description: STD-NMR binding. The following applies: for STD-NMR signal (binding to P-RNase L): 10 μM P-RNase L21-732, 400 μM fragment; for STD-NMR binding to RNase L dimer: 2-5A in molar excess to RNase L; for STD-NMR binding with ATP/MgCl2: ATP/MgCl2 or mixture of 2-5A and ATP/MgCl2 in molar excess to RNase L; for STD-NMR binding to monomeric RNase L: absence of 2-5A. On the set-up: species or system porcine.

For assay [4], the target named is porcine RNase L (P-RNase L) (Sus scrofa, UniProt A5H025). Description: FRET based enzyme assay of RNA substrate cleavage, P-RNase L. In kind it is biochemical.
Assay [5] relates to RNase L. The following applies: cited from earlier work. The source holds these as a separate data set.
Assay [6] addresses T2, H-RNase L (Homo sapiens, UniProt Q05823).
T2 sequence (Q05823 1-741): T1 sequence (Q05823 1-741)
Description: RNase L mediated rRNA cleavage in intact A549 cells. Type of assay: cell-based. The settings on record: 3-100 μM inhibitor, 4 h, then 20 μM trimeric 2-5A 2 h.

The subject of assay [7] is P-RNase L. Description: RNase L oligomerization assay. Type of assay: biochemical, porcine. The following applies: 40 μM compound, 2-5A up to 2 μM. An outline of the steps:
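Full-length porcine RNase L (0.8 μM) with 5 mM MgCl₂, preincubated ±test compound 15 min on ice. 2-5A then added for a further 15 min on ice. Cross-linked with DMS (120 mg/mL stock in 0.4 M triethanolamine-HCl, pH 8.5) 1 h at room temperature. Denatured in SDS/β-mercaptoethanol loading buffer at 95 °C for 5 min. Resolved by 4-12% gradient SDS-PAGE with Coomassie G-250 stain and imaged.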

In the case of `O=C(CCc1ccc(O)cc1)c1c(O)cc(O)cc1O` [phloretin], the “inhibition of H-RNase L in vitro” value in assay [1] is recorded as “inhibited”.
As for `CCN(CC)CCNC(=O)c1c(C)[nH]c(/C=C2\C(=O)Nc3ccc(F)cc32)c1C` [sunitinib], in assay [2], the “IC50 against RNase L in vitro, in words” value was “micromolar range”.
As for `CCCCOC(=O)c1ccc(O)cc1` [AC40357], in assay [1], the “inhibition of H-RNase L in vitro” value is given as “inhibited” and the “IC50 against RNase L, in words” value is listed as “low millimolar”. Further, the “STD-NMR signal (binding to P-RNase L)” value in assay [3] is listed as “positive”. Further, in assay [4], the “inhibition of P-RNase L in vitro” value was “inhibited only H-RNase L”.
Consider `O=C(O)c1cc(O)c(O)c(O)c1Oc1cc2c(=O)oc3c(O)c(O)cc4c(=O)oc(c1O)c2c34` [VAL, valoneic acid dilactone], for which the “inhibition activity on RNase L in vitro, in words” value in assay [2] is “nanomolar”. Further, in assay [5], the “EC50 for RNase L in intact cells, in words” value was “micromolar range”.
For the molecule `Cc1cc(C(=O)O)cc(Cl)n1` [RF03759], in assay [3], the “STD-NMR signal (binding to P-RNase L)” value was “positive”.
In the case of `O=c1c(O)c(-c2cc(O)c(O)c(O)c2)oc2cc(O)cc(O)c12` [myricetin], the “inhibition of H-RNase L in vitro” value in assay [1] is given as “inhibited”. In assay [3], the “STD-NMR binding to RNase L dimer” value is given as “positive STD signal”, the “STD-NMR binding with ATP/MgCl2” value was “remained positive” and the “STD-NMR binding to monomeric RNase L” value is on record as “directly interacts”. Further, the “inhibitory activity against RNase L in intact cells (rRNA cleavage)” value (“inhibitory activity against RNase L” for short) in assay [6] is “identical inhibitory activity to that of VAL”. Moreover, the “inhibition of P-RNase L in vitro” value in assay [4] is given as “inhibited”.
For the molecule `O=c1c(O[C@@H]2O[C@H](CO)[C@H](O)[C@H](O)[C@H]2O)c(-c2ccc(O)c(O)c2)oc2cc(O)cc(O)c12` [hyperoside], in assay [1], the “inhibition of H-RNase L in vitro” value is on record as “inhibited” and the “IC50 against RNase L, in words” value is given as “single-digit micromolar”. For the same molecule, in assay [1] (2-5A 1, 5 and 20 nM), the “effect of 2-5A concentration on potency against H-RNase L” value is recorded as “does not seem to have an effect”. Further, in assay [3], the “STD-NMR binding to RNase L dimer” value is “positive STD signal”, the “STD-NMR binding with ATP/MgCl2” value is “remained positive” and the “STD-NMR binding to monomeric RNase L” value is reported as “directly interacts”. The “inhibitory activity against RNase L” value in assay [6] is “did not show any inhibitory activity”. Also, in assay [4], the “inhibition of P-RNase L in vitro” value is “inhibited”. For the same molecule, in assay [4] (2-5A 1, 5 and 20 nM), the “effect of 2-5A concentration on potency against P-RNase L” value is “does not seem to have an effect”. In addition, the “suppression of 2-5A induced RNase L dimerization (cross-linking)” value in assay [7] is given as “did not suppress”.
Turning to `O=c1cc(-c2ccc(O)cc2)oc2c([C@@H]3O[C@H](CO)[C@@H](O)[C@H](O)[C@H]3O)c(O)cc(O)c12` [vitexin], the “STD-NMR signal (binding to P-RNase L)” value in assay [3] was “directly binds”. In addition, the “inhibitory activity against RNase L” value in assay [6] is listed as “did not show any inhibitory activity”.
Take `C[S+]([O-])c1sc(Cl)c2c1C(=O)CCC2` (centres unmarked) [KM05073]: the “STD-NMR signal (binding to P-RNase L)” value in assay [3] is on record as “positive”.
The same measure, in the same setting: the result for `Oc1ccc(Sc2ccc(O)cc2)cc1` [BTB10184] reads “positive”.
On to `O=c1c(O)c(-c2ccc(O)cc2O)oc2cc(O)cc(O)c12` [morin], for which, in assay [1], the “inhibition of H-RNase L in vitro” value was “not active”. Moreover, the “inhibition of P-RNase L in vitro” value in assay [4] is given as “not active”.
`O=C(O)c1ccc(Cl)nc1Cl` [AC39661]: the “STD-NMR signal (binding to P-RNase L)” value in assay [3] is listed as “positive”.
